Screening data deposited in PubChem by The Scripps Research Institute Molecular Screening Center.
CHO parental Ca: ATP-evoked calcium signal inhibitors, parental CHO, primary screen, counter-screen for OX1R antagonist project, cell-based, fluorescence, Fluo-8 calcium dye; parental CHO-K1, ATP-induced calcium, Fluo-8 fluorescence; inhibition, % at 5.6 µM; hit rate 0.63% among 330,000; AID 463079, 2010;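 active = inhibition above that plate's mean sample inhibition plus 3 SD, cut at about 26% in these data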;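 note: 0% = ATP-challenged DMSO wells and 100% = DMSO wells without ATP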
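Assay system: parental CHO cells; Read-out basis: percent inhibition of ATP-evoked calcium rise, normalized to controls; Benchmarks: ATP and no-ATP DMSO wells; Compound dosing: single nominal dose of 5.6 µM per compound; Signal: Fluo-8 calcium dye fluorescence; Also added: ATP as calcium-mobilizing challenge; Repeats: singlicate.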
TAAR1 agonist: human TAAR1 agonists, primary screen, Fluo-8 calcium fluorescence, CHO RD-HGA16 cells | Trace amine-associated receptor 1 (Homo sapiens), Q96RJ0 | vehicle wells 0%, saturating PEA agonist 100% | activation, % at 3 µM | hit rate 0.99% among 360,000 | AID 624467, 2012;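 active = activation above the mean activation of all test compounds in the run plus 3 SD, cut at about 38% in these data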
Target sequence (Q96RJ0 whole entry, looked up): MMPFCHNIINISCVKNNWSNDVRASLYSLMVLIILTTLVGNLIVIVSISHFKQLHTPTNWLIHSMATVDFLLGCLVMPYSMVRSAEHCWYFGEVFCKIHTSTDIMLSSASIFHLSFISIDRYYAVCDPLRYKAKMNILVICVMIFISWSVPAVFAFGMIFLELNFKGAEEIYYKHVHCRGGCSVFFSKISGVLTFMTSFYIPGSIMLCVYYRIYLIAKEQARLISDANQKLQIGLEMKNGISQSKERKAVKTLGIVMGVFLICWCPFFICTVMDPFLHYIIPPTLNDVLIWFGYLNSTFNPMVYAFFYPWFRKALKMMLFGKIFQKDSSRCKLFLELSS
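Test system: RD-HGA16 (CHO) cells co-expressing Gα16 and hTAAR1 / Benchmarks: DMSO vehicle as 0%, PEA at EC100 as 100% / Repeats: no replicates (n 1) / Measure: % activation from peak over basal fluorescence ratio, DMSO-to-PEA scaled / Timing: 17-24 h plating, Fluo-8 75 min 37 °C, 30 min RT / Technique: kinetic Fluo-8 calcium fluorescence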
OX1R antag-1: antagonists of human orexin 1 receptor (OX1R); Orexin/Hypocretin receptor type 1 (Homo sapiens), O43613; OX1R-expressing cells, FRET antagonist read-out; inhibition, % at 6.6 µM; hit rate 1.8% among 330,000; AID 485270, 2010; in the data active = inhibition mostly above about 38%, no sharp cut-off; inactive = mostly below about 40%;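 note: 0% = agonist challenge alone and 100% = reference antagonist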
GalR3 antag: GalR3 antagonists in HEK293 cells, primary screen, cell-based, fluorescence readout; Galanin receptor type 3 (Homo sapiens), O60755; HEK293 GalR3-CNG cAMP membrane potential fluorescence; galR3 body fused to GalR1 C-terminus; inhibition, % at 3 µM; hit rate 0.44% among 360,000; AID 651719, 2012;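 active = inhibition above the screen-wide average plus 3 SD, cut at about 13% in these data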;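 note: forskolin and galanin both at EC90 stimulate the cells; cAMP rise reported by CNG channel membrane potential dye signal; 0% = forskolin plus galanin with DMSO and 100% = forskolin alone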
OX1R antag-2: OX1R (HCRTR1) antagonists, primary screen, fluorescence, CHO/OX1R cells, Fluo-8 calcium, orexin A. Fluo-8 calcium fluorescence. Orexin/Hypocretin receptor type 1 (Homo sapiens), O43613. hit rate 0.43% among 330,000. inhibition, % at 5 µM;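 active = inhibition above its plate's threshold, mean inhibition of all tested compounds on the plate plus 3 SD, cut at about 37% in these data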;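 note: 0% = orexin A challenge wells and 100% = SB-334867-A antagonist wells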
TAAR1 antagonist: human TAAR1 antagonists, primary screen, Fluo-8 calcium fluorescence, CHO RD-HGA16 cells. Trace amine-associated receptor 1 (Homo sapiens), Q96RJ0. antagonist. inhibition, % at 3 µM. hit rate 1.5% among 360,000;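 active = inhibition above a per-plate cutoff, the mean inhibition of test compounds on that plate plus 3 SD, cut at about 49% in these data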;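 note: 0% = DMSO plus EC80 beta-PEA response and 100% = DMSO alone without agonist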
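Test system: RD-HGA16 CHO cells with stable hTAAR1 and Gα16 / Probe or stimulus: EC80 β-phenethylamine stimulus / Times: seeding 17-24 h prior, 75-min 37 °C, 30-min RT dye loading / Detection: Fluo-8 calcium-sensitive fluorescence / Read-out basis: % inhibition scaled between DMSO and EC80 PEA controls / Repeats: singlicate, one well per test compound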
TAAR1 nonsel count: nonselective antagonists in TAAR1 counter-screen cells, counter-screen for hTAAR1 antagonist project, cell-based, fluorescence, calcium | counterscreen cell line, antagonist mode | shares compounds with TAAR1 antagonist | hit rate 77% among 2,400 | inhibition, % at 3 µM; in the data active = inhibition above about 22%;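 note: CHO-Ga16 host cells stimulated with ATP at an EC80 level; 0% = agonist EC80 plus vehicle and 100% = vehicle without agonist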
TAAR1 ant conf: human TAAR1 antagonists, retest of hits, confirmation, cell-based, fluorescence; shares compounds with TAAR1 antagonist; TAAR1-expressing cells, fluorescence antagonist read-out; inhibition, % at 3 µM; hit rate 40% among 2,400; AID 651785, 2012; in the data active = inhibition above about 49%;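 note: CHO-Ga16 host cells challenged with agonist PEA near its EC80; 0% = agonist at EC80 plus vehicle and 100% = vehicle with no agonist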
Ga16 nonsel ag: calcium activation in Ga16-expressing cells, counter-screen for TAAR1 antagonist project, cell-based, fluorescence; shares compounds with TAAR1 antagonist; agonist counterscreen; hit rate 18% among 2,400; activation, % at 3 µM; in the data active = activation above about 12%;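 note: 0% = vehicle wells and 100% = saturating stimulus response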
TAAR1 ag count: TAAR1 activation by candidate antagonists – cell-based, fluorescence, counter-screen for TAAR1 antagonist project. shares compounds with TAAR1 antagonist. hTAAR1 cell line, agonist mode. activation, % at 3 µM. hit rate 2% among 2,400. AID 651955, 2012; in the data active = activation above about 37%;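 note: CHO cells stably expressing TAAR1 with calcium dye readout; 0% = DMSO vehicle and 100% = full agonist response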
The depositor's hits bear a star; . = not tested or not shown. Hits are enriched below; roughly 4.3% of the tested compounds scored in any of these assays.

SMILES	CHO parental Ca	TAAR1 agonist	OX1R antag-1	GalR3 antag	OX1R antag-2	TAAR1 antagonist	TAAR1 nonsel count	TAAR1 ant conf	Ga16 nonsel ag	TAAR1 ag count
COc1ccc(CN2C(=O)C(C)Nc3ncnc(N4CCN(c5ccccc5)CC4)c32)cc1 (configuration not stated)	-10	14	5	-8	-4	1	.	.	.	.
CCSC1=N/C(=C\c2ccc3c(c2)OCO3)C(=O)S1	-1	8	35	1	-12	11	.	.	.	.
Cc1cc(=O)oc2c3c(cc(OCC(=O)NCc4ccccc4)c12)OC(C)(C)CC3	-16	3	11	9	-35	68*	24*	34	2	0
CC(C)C(=O)N1CCN(c2ccccc2NC(=S)NC(=O)/C=C/c2ccco2)CC1	-24	6	12	-5	-14	51*	19	46	4	13
COc1cc(NC(=O)[C@@H]2CCCN(S(=O)(=O)c3cccc4cccnc34)C2)cc(OC)c1OC	-22	20	35	-3	-27	51*	29*	40	8	5
O=C(CN1CCN(S(=O)(=O)c2ccc(F)c(F)c2)CC1)Nc1ccccc1C(=O)NC1CC1	-22	14	5	-7	-22	49*	22*	35	5	11
Cc1c(C(=O)NCc2cccs2)sc(=O)n1Cc1ccc(S(=O)(=O)N(C)C)cc1	.	8	.	1	.	33	.	.	.	.
O=C(CCNC(=O)c1ccccc1Cl)Nc1cccc(S(=O)(=O)N2CCOCC2)c1	-25	2	-3	-6	7	-4	.	.	.	.
O=C1CC(c2ccc(OCCCCCOc3ccc(C4CC(=O)NC4=O)cc3)cc2)C(=O)N1 (configuration not stated)	-17	20	-3	3	-25	64*	40*	53*	14*	19
O=C1COc2ccc(C(=O)COC(=O)CCSc3ccc(Cl)cc3)cc2N1	1	14	7	-6	-11	56*	37*	33	10	4
COc1cc(-c2noc(C)c2C#Cc2ccsc2)cc(OC)c1OC	-2	28	50	1	10	65*	18	34	6	20
Cc1nc2ccccc2c(=O)n1CCN1CCOCC1	-5	4	12	-2	-18	-20	.	.	.	.
NC(=O)c1nsc(C(=O)N(c2ccccc2)C(C(=O)NCc2ccc(F)cc2)c2ccco2)c1N (configuration not stated)	-10	17	11	-6	-8	68*	21*	53*	9	40*
COc1ccc(-c2cnc(C(O)c3ccc(OC)c(F)c3)[nH]2)cc1 (configuration not stated)	.	1	.	-4	.	1	.	.	.	.
O=C(Nc1cccc(/C=C/c2ccccn2)c1)c1ccc(-n2cncn2)c([N+](=O)[O-])c1	-3	21	26	-5	-3	73*	40*	61*	14*	13
CC1Nc2ncnc(N3CCN(c4ccccc4)CC3)c2N(Cc2ccc(Br)cc2)C1=O (configuration not stated)	-16	29	23	-2	-20	57*	18	36	8	7
